Experimental data: ChEMBL document CHEMBL4477197, “Antitumor Activity of Spicatoside A by Modulation of Autophagy and Apoptosis in Human Colorectal Cancer Cells” (J Nat Prod, 2016)

Tests used:
[1] = tested on: MDA-MB-231; test: Antiproliferative activity against human MDA-MB-231 cells after 24 to 72 hrs by SRB assay; assay type: functional, cell-based
In short: (§1)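 Cells from ATCC were grown at 37 °C in 5% CO2, in RPMI 1640 (A549, HCT116, SNU-638) or DMEM (MDA-MB-231, SK-HEP-1, MRC5) with 10% FBS. They were seeded at 6 × 10^3 cells/well for 24 h, then exposed for 72 h. Cells were TCA-fixed, stained with 0.4% SRB, and read at 515 nm against day-zero plates. IC50 came from nonlinear regression, as means ± SD.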

[2] = tested on: SNU-638; test: Antiproliferative activity against human SNU638 cells after 24 to 72 hrs by SRB assay; assay type: functional, cell-based; in short: as §1
[3] = tested on: SK-HEP1; test: Antiproliferative activity against human SKHEP1 cells after 24 to 72 hrs by SRB assay; assay type: functional, cell-based; in short: as §1
[4] = tested on: MRC5; test: Antiproliferative activity against human MRC5 cells after 24 to 72 hrs by SRB assay; assay type: cell-based; in short: as §1
[5] = tested on: A549; test: Antiproliferative activity against human A549 cells after 24 to 72 hrs by SRB assay; assay type: functional, cell-based; in short: as §1
[6] = tested on: HCT-116; test: Antiproliferative activity against human HCT116 cells after 24 to 72 hrs by SRB assay; assay type: functional, cell-based; in short: as §1

Q: Which results are given for Cc1c2ccncc2c(C)c2c1[nH]c1ccccc12 [ELLIPTECINE]?
A: IC50 [1]: 100 nM; IC50 [2]: 2700 nM; IC50 [3]: 400 nM; IC50 [4]: 1300 nM; IC50 [5]: 400 nM; IC50 [6]: 1000 nM
